# Results reported in ChEMBL document CHEMBL5634206, “Chiral hydroxymethyl-1H,3H-pyrrolo[1,2-c]thiazoles: the search for selective p53-activating agents for colorectal cancer therapy” (RSC Med Chem, 2024).
# Tests used:
# HCT-116 [1] = assay: Antiproliferative activity against human HCT-116 cells expressing p53-/- assessed as inhibition of cell growth incubated for 48 hrs by SRB assay; assay type: functional, cell-based
# How it was run: (§1)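 Isogenic HCT116 p53+/+ and p53−/− pair from B. Vogelstein, grown as monolayers in RPMI-1640 with 2 mM L-glutamine and 10% heat-inactivated FBS at 37 °C, 5% CO2. Cells seeded at 5 × 10^3 per well for 24 h, then given serial dilutions from 0.2 to 50 μM for 48 h. IC50 read by sulforhodamine B staining.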
# PANC-1 = assay: Antiproliferative activity against human PANC-1 cells assessed as inhibition of cell growth incubated for 48 hrs by SRB assay; assay type: functional, cell-based; settings: PANC-1, 48 h
# How it was run: (§2)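 MDA-MB-231 and PANC-1 cells grown in high-glucose DMEM (4.5 g L−1) with L-glutamine, sodium pyruvate and 10% heat-inactivated FBS at 37 °C, 5% CO2. After seeding 5 × 10^3 cells per well for 24 h, cells received serial dilutions of 0.2–50 μM for 48 h. IC50 by SRB. Mean ± SD of 3 independent experiments.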
# A-375 = assay: Antiproliferative activity against human A-375 cells assessed as inhibition of cell growth incubated for 48 hrs by SRB assay; assay type: functional, cell-based; settings: A-375, 48 h
# How it was run: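 A375 melanoma cells grown as monolayers in RPMI-1640 with 2 mM L-glutamine and 10% heat-inactivated FBS at 37 °C, 5% CO2. Seeded at 5 × 10^3 cells per well for 24 h, then exposed to serial dilutions (0.2–50 μM) for 48 h. IC50 determined by SRB. Mean ± SD of 3 independent experiments.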
# HCT-116 [2] = assay: Antiproliferative activity against wildtype p53 expressing human HCT-116 cells assessed as inhibition of cell growth incubated for 48 hrs by SRB assay; assay type: functional, cell-based; how it was run: as §1
# MDA-MB-231 = assay: Antiproliferative activity against human MDA-MB-231 cells assessed as inhibition of cell growth incubated for 48 hrs by SRB assay; assay type: functional, cell-based; settings: MDA-MB-231, 48 h; how it was run: as §2
# HCT-116 [3] = assay: Potency index, ratio of test compound IC50 to MANIO IC50 for antiproliferative activity against wildtype p53 expressing human HCT-116 cells assessed as inhibition of cell growth incubated for 48 hrs by SRB assay
# [4] = Selectivity ratio of IC50 for antiproliferative activity against human HCT-116 cells expressing p53-/- to IC50 for antiproliferative activity against wildtype p53 expressing human HCT-116 cells; assay type: functional
# [5] = Homo sapiens, HCT-116, 48 h, read-out: IC50
IC50 (HCT-116 [1]; [5]) [µM],IC50 (PANC-1) [µM],IC50 (A-375) [µM],IC50 (HCT-116 [2]; [5]) [µM],IC50 (MDA-MB-231) [µM],IC50 (HCT-116 [1]; hct-116),IC50 (HCT-116 [2]; hct-116),Structure (SMILES),Ratio IC50 (HCT-116 [3]),Ratio IC50 [4]
> 50,> 50,39.5,6.68,> 50,,,Cc1c(CO)cc2n1[C@@H](c1ccccc1)SC2,,
> 50,,,29.3,,,,Cc1cc(CO)c2n1[C@@H](c1ccccc1)SC2,,
51.8,33.1,14.5,5.11,> 50,,,Cc1c(CO)c(CO)c2n1[C@@H](c1ccccc1)SC2,5,
48.2,42.1,13.2,,> 50,,,Cc1c(CO)c(CO)c2n1[C@H](c1ccccc1)SC2,,~50
> 50,,,20.3,,,,OCc1cn2c(c1CO)CS[C@@H]2c1ccccc1,,
18.1,> 50,> 50,0.14,> 50,,,Cc1cc(CO)c2n1[C@H](c1ccccc1)SC2,,129
,,,,,Not Determined(Insoluble),Not Determined(Insoluble),Cc1c(CO)c(CO)c2n1[C@@H](c1cccc3ccccc13)SC2,,
4.33,35,11.8,0.99,24.1,,,Cc1c(CO)cc2n1[C@H](c1ccccc1)SC2,,

# More lines, now with the values behind:
Structure (SMILES),IC50 (HCT-116 [1]; [5]) [µM],IC50 (PANC-1) [µM],IC50 (A-375) [µM],IC50 (HCT-116 [2]; [5]) [µM],IC50 (MDA-MB-231) [µM],IC50 (HCT-116 [1]; hct-116),IC50 (HCT-116 [2]; hct-116),Ratio IC50 (HCT-116 [3]),Ratio IC50 [4]
Cc1c(CO)cc2n1CSC2,> 50,,,28.3,,,,,
COc1cc([C@H]2SCc3c(CO)c(CO)c(C)n32)cc(OC)c1OC,> 50,,,> 50,,,,,
COc1ccc([C@H]2SCc3c(CO)c(CO)c(C)n32)cc1,> 50,> 50,> 50,4.61,> 50,,,,
Cc1c(CO)c(CO)c2n1[C@@H](c1ccc(O)cc1)SC2,> 50,,,16.6,,,,,
Cc1c(CO)c(CO)c2n1[C@H](c1ccccc1)SC2(C)C,22.2,,,24.3,,,,,
Cc1c(CO)c(CO)c2n1[C@@H](C)SC2,46.2,,,33.3,,,,,
COc1ccc([C@@H]2SCc3c(CO)c(CO)c(C)n32)cc1,23.5,> 50,22.8,1.47,16.6,,,,
OCc1nn2c(c1CO)CSC2,> 50,,,> 50,,,,,
Cc1c(CO)c(CO)c2n1[C@@H](Cc1ccccc1)SC2,29.1,,,16.3,,,,,
Cc1c(CO)c(CO)c2n1[C@@H](c1ccc(F)cc1)SC2,32.5,20.2,36.1,4.43,> 50,,,,
Cc1c(CO)c(CO)c2n1[C@H](C)SC2,42.7,,,31.4,,,,,
Cc1c(CO)c(CO)c2n1[C@@H](c1cccc3cccnc13)SC2,> 50,17.4,24.4,7.5,> 50,,,,
Cc1c(CO)c(CO)c2n1[C@@H](c1ccccc1)S(=O)(=O)C2,> 50,,,> 15,,,,,
